Reference: publication PMC4263960 (Pediatric blood & cancer, 2013)

Tests used:
BT-29 rhabdoid xenograft = test: PPTP in vivo xenograft testing, BT-29; parameters: species or system mice
KT-16 rhabdoid xenograft = test: PPTP in vivo xenograft testing, KT-16; parameters: species or system mice
[1] = test system: Rh41 ALV rhabdomyosarcoma xenograft; test: PPTP in vivo xenograft testing, Rh41; parameters: species or system mice
[2] = test system: ALL-7 ALL B-precursor xenograft; test: PPTP in vivo xenograft testing, ALL-7; parameters: species or system mice
[3] = test system: D456 glioblastoma xenograft; test: PPTP in vivo xenograft testing, D456; parameters: species or system mice
Ramos-RA1 cell line = test: DIMSCAN in vitro cytotoxicity testing, Ramos-RA1; assay type: cell-based
Summary of the method: (§1)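 Test compound incubated with cells of a 24-line pediatric cancer panel for 96 h at 0.1 nM to 1 μM, then assessed by DIMSCAN. Relative IC50 (rIC50) derived per line. Panel comparison value is the panel rIC50 divided by the rIC50 of each cell line.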

[4] = test system: MLL-7 tertiary infant precursor B-ALL xenograft; test: PPTP in vivo xenograft testing, MLL-7; parameters: species or system mice
[5] = test system: ALL-19 ALL B-precursor xenograft; test: PPTP in vivo xenograft testing, ALL-19; parameters: species or system mice
[6] = test system: NB-1691 neuroblastoma xenograft; test: PPTP in vivo xenograft testing, NB-1691; parameters: species or system mice
[7] = Human pharmacokinetics of eribulin; assay type: in vivo, humans; conditions: plasma, intravenous, 1.4 mg/m2
Karpas-299 cell line = test: DIMSCAN in vitro cytotoxicity testing, Karpas-299; assay type: cell-based
Summary of the method: as §1

SJ-GBM2 cell line = test: DIMSCAN in vitro cytotoxicity testing, SJ-GBM2; assay type: cell-based
Summary of the method: as §1

[8] = 1 mg/kg IP Q4Dx3 repeated at Day 21
[9] = 1.5 mg/kg IP Q4Dx3 repeated at Day 21

## C=C1C[C@@H]2CC[C@@]34C[C@H]5O[C@H]6[C@@H](O3)[C@H]3O[C@H](CC[C@@H]3O[C@H]6[C@H]5O4)CC(=O)C[C@@H]3[C@@H](OC)[C@@H](C[C@H](O)CN)O[C@H]3C[C@H]3O[C@@H](CC[C@@H]1O2)C[C@@H](C)C3=C [Eribulin]
BT-29 rhabdoid xenograft; 1 mg/kg IP
  T/C volume activity: Low (Low activity = T/C >0.45)
BT-29 rhabdoid xenograft; [8]
  EFS T/C: >1.6
  Median final RTV (CD45%): >4
BT-29 rhabdoid xenograft; 1 mg/kg IP, Day 21 or earlier
  Tumor volume T/C: 0.65
KT-16 rhabdoid xenograft; 1 mg/kg IP
  EFS activity: Low (Low activity = EFS T/C <2)
  Response activity: Low (low activity by a score of <2)
  T/C volume activity: Low (Low activity = T/C >0.45)
KT-16 rhabdoid xenograft; [8]
  EFS T/C: 1.1
  Median final RTV (CD45%): >4
  Time to event: 12.1
KT-16 rhabdoid xenograft; 1 mg/kg IP, Day 21 or earlier
  Tumor volume T/C: 0.76
[1]; 1 mg/kg IP
  EFS activity: High (High activity requires: (a) an EFS T/C >2; (b) a significant difference in EFS distributions, and (c) a net reduction in median tumor volume for animals in the treated group at the end of treatment as compared to at treatment initiation)
  Response activity: High (A high level of activity is indicated by a score of 6 or more)
  T/C volume activity: High (High activity = T/C ≤0.15)
[1]; [8]
  EFS T/C: >3.0
  Median final RTV (CD45%): 0.0
[1]; 1 mg/kg IP, Day 21 or earlier
  Tumor volume T/C: 0.07
[2]; 1.5 mg/kg IP
  EFS activity: Int (Intermediate activity = criteria (a) and (b) above, but not having a net reduction in median tumor volume for treated animals at the end of the study)
  Response activity: High (A high level of activity is indicated by a score of 6 or more)
[2]; [9]
  EFS T/C: >4.4
[2]; CD45%, 1.5 mg/kg IP
  Median final RTV (CD45%): 3.0%
[3]; 1 mg/kg IP
  EFS activity: Int (Intermediate activity = criteria (a) and (b) above, but not having a net reduction in median tumor volume for treated animals at the end of the study)
  Response activity: Int (intermediate activity by a score of ≥2 but <6)
  T/C volume activity: Low (Low activity = T/C >0.45)
[3]; [8]
  EFS T/C: 3.4
  Median final RTV (CD45%): >4
  Time to event: 19.8
[3]; 1 mg/kg IP, Day 21 or earlier
  Tumor volume T/C: 1.00
Ramos-RA1 cell line; 96 h, read-out: rIC50
  IC50: < 0.1 nM
Ramos-RA1 cell line; Ramos-RA1
  Panel rIC50/Line rIC50: >2.74
  Relative in/out%: −100%
  Ymin % (observed): 0.00%
[4]; 1.5 mg/kg IP
  EFS activity: High (High activity requires: (a) an EFS T/C >2; (b) a significant difference in EFS distributions, and (c) a net reduction in median tumor volume for animals in the treated group at the end of treatment as compared to at treatment initiation)
  Response activity: High (A high level of activity is indicated by a score of 6 or more)
[4]; [9]
  EFS T/C: >4.7
[4]; CD45%, 1.5 mg/kg IP
  Median final RTV (CD45%): 0.0%
[5]; 1.5 mg/kg IP
  EFS activity: High (High activity requires: (a) an EFS T/C >2; (b) a significant difference in EFS distributions, and (c) a net reduction in median tumor volume for animals in the treated group at the end of treatment as compared to at treatment initiation)
  Response activity: High (A high level of activity is indicated by a score of 6 or more)
[5]; [9]
  EFS T/C: >8.4
[5]; CD45%, 1.5 mg/kg IP
  Median final RTV (CD45%): 0.0%
[6]; 1 mg/kg IP
  EFS activity: Low (Low activity = EFS T/C <2)
  Response activity: Low (low activity by a score of <2)
  T/C volume activity: Low (Low activity = T/C >0.45)
[6]; [8]
  EFS T/C: 1.1
  Median final RTV (CD45%): >4
  Time to event: 7.9
[6]; 1 mg/kg IP, Day 21 or earlier
  Tumor volume T/C: 0.80
[7]
  AUC: 1580 ng·h/mL
Karpas-299 cell line; Homo sapiens, KARPAS-299, 96 h, read-out: rIC50
  IC50: < 0.1 nM
Karpas-299 cell line; Karpas-299
  Panel rIC50/Line rIC50: >2.74
  Relative in/out%: −100%
  Ymin % (observed): 0.03%
SJ-GBM2 cell line; 96 h, read-out: rIC50
  IC50: 0.51 nM
SJ-GBM2 cell line; SJ-GBM2
  Panel rIC50/Line rIC50: 0.53
  Relative in/out%: −95%
  Ymin % (observed): 0.46%
